# In the library only some 5.9% were active in any assay of this set; here they are far more common.
# hDAT+cocaine: human DAT dopamine uptake with cocaine, either direction; Q01959; LLC-PK1 hDAT cells, [14C]-dopamine uptake with cocaine IC80; actives deviate in either direction; B-score at 10 µM; actives 1.3% (n = 110,000); AID 449768;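 active = Z score or B-score, a plate-position-corrected score, falls beyond the plate's 99.7% confidence bounds, in either direction; inactive = both scores lie inside the 99.7% bounds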;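 note: scored against the spread of the other compound wells on the same plate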
# Phagocyt inh: inhibitors of macrophage phagocytosis; J774A.1 macrophage IgG-bead phagocytosis, imaging; inhibition, % at 5 µM; actives 0.07% (n = 110,000); AID 1029;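 active = inhibition above the mean of the plate negative controls plus 5 SD, cut at about 13% in these data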;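 note: phagocytic index as fraction of beads internalized from green versus red external bead signal; plate controls were DMSO negative control for no effect and cytochalasin-D positive control for full effect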
# Cav32 inh: blocks human Cav3.2 T-type calcium channel | Cav3.2-expressing cells, Fluo-4 calcium fluorescence FDSS; stronger effect = lower value | actives 4% (n = 100,000) | B-score at 10 µM | O95180;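 active = single-dose well whose peak fluorescence ratio is a statistical outlier from its plate by either plate-standardised score or position-corrected B-score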
# Measles CPE: protection of cells from measles virus; Measles virus-infected cells, CPE protection, absorbance; protection (pct of control), % at 4 µM; actives 1.5% (n = 140,000); AID 841; in the data active = protection mostly above about 24%, no sharp cut-off; inactive = mostly below about 26%
# HIV Rev-RRE inh: inhibitors of HIV-1 Rev-RRE RNA interaction; P05866; Rev peptide-RRE RNA binding, FRET; inhibition, % at 8 µM; actives 0.79% (n = 97,000);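 active = inhibition above the screen-wide mean plus 3 SD, cut at about 35% in these data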;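 note: 0% = median DMSO wells and 100% = median Neomycin B control wells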
#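 Test system – labelled RRE RNA duplex and labelled Rev peptide · Reagent – labelled Rev peptide · Doses – one concentration, 8 µM nominal · Incubation – 5 + 15 min at 25 °C · Signal – FRET fluorescence readout · Read-out basis – % inhibition of FRET ratio versus controls · Control set – DMSO wells as 0% and neomycin B wells as 100% inhibition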
# Pyk2 oligo antag: antagonists of human Pyk2 oligomerization; Q293 cells, Pyk2 FERM NanoBiT luminescence; stronger effect = lower value; z-score (the deposit names both 25 µM and 10 µM); actives 0.83% (n = 99,000);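 active = Z-score of -3 or lower, scaled per plate to the spread of control and sample wells; inactive = z-score above -3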;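 note: negative z-score means lost luminescence so less FERM oligomerization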
# Numbers without * were called inactive; / = not tested or not shown; ! = a repeat was not active; [ ] = remark or other dose.
SMILES,hDAT+cocaine,Phagocyt inh,Cav32 inh,Measles CPE,HIV Rev-RRE inh,Pyk2 oligo antag
CCOC(=O)C1=NN(c2ccccc2)C2(S1)SC(C(C)=O)=C(C)N2c1ccccc1 (stereo not given),-1.1,-2,-4.8*,31,10,0.93
CC1C(c2ccccc2)N(C)C(c2ccccc2)CC1(O)c1ccccc1 (stereo not given),-0.48,-2,-6.8*,11,13,0.45
Cc1c(CCCC(=O)O)sc(N)c1C(=O)c1cccc(C(F)(F)F)c1,0.67,/,-0.88,/,/,/
O=C(CSc1nnc(C2CC2)n1-c1ccccc1)Nc1ccc(N2CCOCC2)cc1,1.5,0,0.74,39*,-1,-1.2
c1ccc(Cn2c(CNc3nc4ccccc4n3CCN3CCOCC3)nc3ccccc32)cc1,0.93,0,-1.8,21,2,0.52
COC(=O)C(CC(C)C)N1CCC(=O)c2ccccc2S1(=O)=O (stereo not given),0.072,/,0.17,/,/,/
COc1ccc(OC)c(NC(=S)N2CCC(C(O)(c3ccccc3)c3ccccc3)CC2)c1,/,/,/,5,/,/
CC1=CC(C)(C)N2C(=O)C3(C(C#N)=C(N)Oc4cc(O)ccc43)c3c(C)c(C)cc1c32 (stereo not given),2.6*,0,-4.1*,34,15,-1.8
CCCC(=O)NC(=S)Nc1cccc(Cl)c1N1CCCCC1,1.4,0,-5*,4,-5,0.36
Cc1ccc(N(CC(=O)Nc2ccccc2-c2ccccc2)S(=O)(=O)c2ccccc2)cc1,0.01,/,-2.2,3,9,-3.9*
C=CCn1c(SCC(=O)Nc2ccccc2)nc2scc(-c3cccs3)c2c1=O,0.69,-2,-5.1*,4,9,-0.76
COc1cccc(C(=O)N(Cc2nc(-c3ccc(C)cc3)no2)C(C)C)c1,-0.86,-1,-0.13,5,4,-1.8
COc1ccc(Cl)cc1Nc1nc(-c2sc(NC(=O)c3ccccc3)nc2C)cs1,-0.34,/,0.53,1,1,/
COc1ccc(OCC(=O)N2CCN(c3nnc(-c4ccccc4)c4ccccc34)CC2)cc1,3*,-3,-5.8*,5,18,-1.1
CCOC(=O)NC(=O)CSc1nc(C)cc(C(F)(F)F)c1C#N,1.3,-2,-0.27,13,42*,1.6
Cn1c(=O)c(NCCO)c2c3c(cccc31)C(=O)c1ccccc1-2,0.23,-1,-9*,7,142*[fluorescence artefact?],0.31
Cc1nn(C)cc1C(C(=O)NC1CCCCC1)N(C(=O)Cc1cccs1)c1ccc(C(C)C)cc1 (stereo not given),2,/,-5.3*,19,2,-0.7
Cn1c(Oc2ccccc2NCc2cccc(Br)c2)cc(=O)n(C)c1=O,0.38,/,-8.1*,3,3,-1.6
CC1CCN(c2ccc(N3C(=O)C4CCCCC4C3=O)cc2[N+](=O)[O-])CC1 (stereo not given),/,-5,/,48*,/,/
Cc1cccc(C(C)C)c1NC(=O)C1CN(S(=O)(=O)c2ccccc2)CCN1S(=O)(=O)c1ccccc1 (stereo not given),/,-9,/,10,/,/
S=c1nc(-c2ccccc2Cl)n(Cc2cccnc2)c2c1CCCC2,/,-3,/,13,/,/
COc1ccc(-n2c(C)cc(C(=O)Cn3c(NCCO)nc4ccccc43)c2C)cc1,2.1*,-1,-6.8*,4,-6,0.67
CCCCN1CCCC1CNC(=O)c1cc(C#N)c2ccccc2c1OC (stereo not given),-0.0066,/,/,/,/,/
Cc1ccc(CN=Cc2[nH]c3ccc(Br)c(Cl)c3c2O)cc1,-0.55,0,-3.1*,8,116*[fluorescence artefact?],-0.45
Cn1c(CSc2nnc(SCc3ccccc3)s2)nc2ccccc21,1.2,-1,-4.3*,18,5,-0.13
SMILES,hDAT+cocaine,Phagocyt inh,Cav32 inh,Measles CPE,HIV Rev-RRE inh,Pyk2 oligo antag
CCCCCCCC(=O)NC(Nc1ccc(S(N)(=O)=O)cc1)C(Cl)(Cl)Cl (stereo not given),-8.3*,/,-4.5,9,11,0.39
CCOC(=O)Cn1c(S(=O)(=O)Cc2ccc(Cl)cc2)nc(-c2ccccc2)c1-c1ccccc1,0.21,/,-5.6*,6,11,-2
CCOC(=O)c1sc(/N=C/c2c(C)[nH]n(-c3ccccc3)c2=O)c(C#N)c1C,/,-1,/,17,70*,/
CC(C)(C)CC(=O)NCCCCCCNC(=O)CC(C)(C)C,/,-2,/,12,/,/
CNC(=S)NNC(=O)Cc1ccc(OC)c(OC)c1,0.48,0,0.039,6,10,0.4
Cn1c(=S)n(/N=C/c2ccc3c(c2)OCO3)c2ccccc21,/,0,/,12,5,-0.2
Cc1ccccc1NC(=O)c1ccc(-c2ccc(Cl)cc2Cl)o1,-0.059,0,-7.5*,3,15,-0.23
CC(=O)Oc1ccc(-c2cc3c(OC(C)=O)cc(OC(C)=O)cc3oc2=O)cc1,0.054,/,-2,/,/,/
Cc1ccc(C2C(C#N)=C(N)Oc3c2c(=O)n(C)c(=O)n3C)cc1 (stereo not given),0.1,/,0.36,3,7,1.5
Cc1sc2nc(SCc3nc(-c4ccccc4)no3)n(-c3ccccc3)c(=O)c2c1C,1.7,/,0.034,15,10,0.13
CC(C)CC(c1nnnn1C(C)C)N1CCN(c2cccc(Cl)c2)CC1 (stereo not given),0.0069,0,-3.5*,15,6,-0.96
COC(=O)c1cc(NC(=O)CC2SC(=Nc3ccccc3)N(CCc3c[nH]c4ccccc34)C2=O)cc(C(=O)OC)c1 (stereo not given),-0.17,-1,-0.11,17,-1,-1.9
O=c1cc2[nH]c3ccccc3c(=O)n2nc1-c1ccccc1,0.0035,0,0.85,9,19,-3.1*
COCCn1c(=S)[nH]c2cc(C(=O)N3CCc4ccccc43)ccc2c1=O,-0.16,0,0.5,59*,1,-1.2
CCOC(=O)/C=C1\Nc2ccccc2OC1=O,/,/,/,4,/,/
O=C(c1cc(-c2ccc(O)cc2)on1)N1CCc2ccccc2C1,-0.82,2,-6.2*,7,8,/
N#C/C(=C/c1ccc(N2CCCCC2)o1)C(=O)Nc1ccc2ccccc2c1,/,/,/,2,/,/
S=C1NCCOCCNC(=S)NCCOCCOCCOCCN1,/,-4,/,6,/,/
O=C(NCC(c1cccnc1)N1CCN(c2ccccc2)CC1)OCc1ccccc1 (stereo not given),-0.13,/,-0.63,8,9,-1.4
Cn1c(=O)c(C(=O)CSc2nnc(Nc3ccccc3)s2)c(N)n(Cc2ccccc2)c1=O,0.56,-1,0.4,18,9,-0.88
CN(C)/C=C1/C=C(c2ccccc2)OC1=O,0.16,-1,-0.073,5,11,-0.58
COc1cc(/C=C(\C#N)c2nc3ccccc3[nH]2)ccc1Oc1ccc([N+](=O)[O-])cn1,-0.44,-1,-0.22,19,6,-3.3*
O=C(CSc1nnc(-c2ccc(Cl)cc2)n1Cc1ccco1)NCc1ccc2c(c1)OCO2,-0.26,-1,-5.3*,8,10,0.41
Cc1ccc(OC(=O)C2c3ccccc3Oc3ccccc32)cc1C,/,-6,/,30,/,/
CC(=O)Oc1cccc(N2C(=O)C3C(C2=O)C2C=CC3C23CC3)c1 (stereo not given),-1.9,0,0.41,14,0,-0.18

# Screens from PubChem.
